Source: ChEMBL document CHEMBL4007489, “First Bispecific Inhibitors of the Epidermal Growth Factor Receptor Kinase and the NF-κB Activity As Novel Anticancer Agents” (J Med Chem, 2017)
pIC50: −log10 of the molar value. Active and inactive are the calls of the source. No cut-off for these calls is given here.

Key:
[1] = species on record: Homo sapiens; assay: Inhibition of TNFalpha-stimulated NF-kappaB (unknown origin) expressed in human U937 cells at 1 to 5 uM incubated for 3 hrs followed by TNFalpha stimulation measured after 2.5 hrs by luciferase reporter gene assay; assay type: cell-based
[2] = Blood clearance in Sprague-Dawley rat by LC-MS/MS analysis; assay type: ADME
[3] = species on record: Homo sapiens; assay: Inhibition of TNFalpha-stimulated NF-kappaB (unknown origin) expressed in human U937 cells at 5 uM incubated for 3 hrs followed by TNFalpha stimulation measured after 2.5 hrs by luciferase reporter gene assay; assay type: cell-based
[4] = target: T1, Epidermal growth factor receptor (Homo sapiens, UniProt P00533); details: at 150 nM
T1 sequence (P00533 whole entry): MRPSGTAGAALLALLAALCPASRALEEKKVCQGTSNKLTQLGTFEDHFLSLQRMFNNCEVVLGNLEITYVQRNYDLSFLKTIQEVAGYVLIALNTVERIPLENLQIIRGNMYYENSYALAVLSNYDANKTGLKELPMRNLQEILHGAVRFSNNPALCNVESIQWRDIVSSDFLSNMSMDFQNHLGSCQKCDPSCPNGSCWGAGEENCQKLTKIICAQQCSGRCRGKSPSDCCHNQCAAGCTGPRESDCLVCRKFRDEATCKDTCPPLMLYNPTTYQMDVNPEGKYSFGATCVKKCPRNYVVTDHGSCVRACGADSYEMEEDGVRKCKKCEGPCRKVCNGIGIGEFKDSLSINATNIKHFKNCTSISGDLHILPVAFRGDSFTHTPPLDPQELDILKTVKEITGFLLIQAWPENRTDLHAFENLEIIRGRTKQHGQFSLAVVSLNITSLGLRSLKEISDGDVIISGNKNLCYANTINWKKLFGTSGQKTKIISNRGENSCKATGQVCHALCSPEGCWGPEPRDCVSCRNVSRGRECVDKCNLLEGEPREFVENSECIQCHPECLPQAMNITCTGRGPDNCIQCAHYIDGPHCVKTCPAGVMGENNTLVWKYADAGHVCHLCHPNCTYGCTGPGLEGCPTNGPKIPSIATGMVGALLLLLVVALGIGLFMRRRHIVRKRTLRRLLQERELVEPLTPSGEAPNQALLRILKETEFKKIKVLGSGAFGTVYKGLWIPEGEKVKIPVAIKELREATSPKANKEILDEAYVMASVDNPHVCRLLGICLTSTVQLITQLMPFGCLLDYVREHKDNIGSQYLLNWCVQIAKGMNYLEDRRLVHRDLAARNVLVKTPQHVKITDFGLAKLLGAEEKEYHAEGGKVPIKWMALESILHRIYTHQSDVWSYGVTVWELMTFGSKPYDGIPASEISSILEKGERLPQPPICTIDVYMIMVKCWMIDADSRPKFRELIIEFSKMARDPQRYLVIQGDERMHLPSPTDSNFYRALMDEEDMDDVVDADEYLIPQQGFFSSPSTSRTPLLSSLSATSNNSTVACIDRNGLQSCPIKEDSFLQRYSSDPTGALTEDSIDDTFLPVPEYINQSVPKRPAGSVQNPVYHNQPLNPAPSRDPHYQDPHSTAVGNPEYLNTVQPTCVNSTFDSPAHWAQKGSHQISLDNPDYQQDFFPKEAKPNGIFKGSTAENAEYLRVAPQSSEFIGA

[5] = Cmax in NMRI nu/nu mouse at 10 mg/kg, sc administered as single dose by LC-MS analysis; assay type: ADME, organism-based; parameters: dose 10 mg/kg, route subcutaneous; details: in vivo
Procedure, shortened: (§1)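 Female NMRI nu/nu mice (28−32 g), nine animals per compound. Single sc injection of 10 mg/kg, formulated at 1 mg/mL in PBS/propylene glycol (80:20, v/v) by ultrasonication. Blood sampled at 10 min, 30 min, 1, 3, 8 and 24 h, two samples per animal, into heparinized tubes. Plasma proteins precipitated with acetonitrile containing griseofulvin internal standard. Quantified by LC-MS against calibration standards prepared in drug-free plasma.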

[6] = target: T1, Epidermal growth factor receptor; assay: biochemical; assay type: cell-based
[7] = test system: Mus musculus; assay: (§2) Toxicity in human MDA-MB-231 cells xenografted NMRI nu/nu mouse assessed as anomalous behaviour at 10 mg/kg, sc administered 5 days post tumor cell inoculation treated for 14 days followed by treatment pause for 6 days followed by treatment continuation on every second day until day 28 measured on day 7, 14 and day 28; assay type: organism-based; details: in vivo
Procedure, shortened: (§3)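 Mice bearing MDA-MB-231 xenografts were monitored for behaviour and body weight over the 28-day sc dosing schedule. Organ morphology was inspected after sacrifice.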

[8] = test system: Mus musculus; assay: as §2, with “effect on body weight” for “anomalous behaviour”; assay type: organism-based; details: in vivo; procedure, shortened: as §3
[9] = test system: Mus musculus; assay: Toxicity in NMRI nu/nu mouse assessed as effect on organ morphology at 10 mg/kg, sc administered as single dose; assay type: organism-based; details: in vivo
[10] = Apparent oral clearance in NMRI nu/nu mouse at 10 mg/kg, sc administered as single dose by LC-MS analysis; assay type: ADME, organism-based; details: in vivo; procedure, shortened: as §1
[11] = Tmax in NMRI nu/nu mouse at 10 mg/kg, sc administered as single dose by LC-MS analysis; assay type: ADME, organism-based; details: in vivo; procedure, shortened: as §1
[12] = AUC (0 to infinity) in NMRI nu/nu mouse at 10 mg/kg, sc administered as single dose by LC-MS analysis; assay type: ADME, organism-based; parameters: dose 10 mg/kg, route subcutaneous, time infinity; details: in vivo; procedure, shortened: as §1
[13] = Drug uptake in NMRI nu/nu mouse at 10 mg/kg, sc administered as single dose after 24 hrs by LC-MS analysis; assay type: ADME, organism-based; details: in vivo, read-out: Drug uptake; procedure, shortened: as §1
[14] = test system: Mus musculus; assay: as §2, with “effect on organ morphology” for “anomalous behaviour”; assay type: organism-based; details: in vivo
Procedure, shortened: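 Female NMRI nu/nu mice (~8 weeks old) received 2 × 10^6 MDA-MB-231 cells in Matrigel into each flank. Dosing began 5 days later (day 1), with 6 mice per group. Compound or vehicle was given sc in PBS/propylene glycol (80:20, v/v) at 1 mg/mL. Behaviour and body weight were followed. Organs were inspected morphologically after sacrifice on day 28.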

[15] = Solubility in water; assay type: physicochemical; details: buffer
[16] = test system: Mus musculus; assay: Toxicity in NMRI nu/nu mouse assessed as anomalous behaviour at 10 mg/kg, sc administered as single dose; assay type: organism-based; details: in vivo
[17] = test system: MDA-MB-231; assay: cells; assay type: functional; details: Homo sapiens, MDA-MB-231, 48 h
[18] = cells; assay type: cell-based; details: Homo sapiens, U-937
[19] = Half life in NMRI nu/nu mouse at 10 mg/kg, sc administered as single dose by LC-MS analysis; assay type: ADME, organism-based; details: in vivo; procedure, shortened: as §1
[20] = Half life in Sprague-Dawley rat liver microsomes assessed as parent compound remaining at 0.5 uM in presence of NADPH by LC-MS/MS analysis; assay type: ADME, microsome
[21] = AUC (0 to 24 hrs) in NMRI nu/nu mouse at 10 mg/kg, sc administered as single dose by LC-MS analysis; assay type: ADME, organism-based; parameters: dose 10 mg/kg, time < 24 hr, route subcutaneous; details: in vivo; procedure, shortened: as §1
[22] = target: Transcription factor p65 (Homo sapiens) (UniProt Q04206); assay: Inhibition of IL-1beta-stimulated nuclear translocation of GFP-tagged NF-kappaB-p65 (unknown origin) expressed in CHO cells at 15 uM preincubated with IL-1beta for 30 mins followed by compound addition in presence of Pluronic F127 by fluorescence assay; assay type: cell-based
Chain of Transcription factor p65 (Homo sapiens) (Q04206 whole entry): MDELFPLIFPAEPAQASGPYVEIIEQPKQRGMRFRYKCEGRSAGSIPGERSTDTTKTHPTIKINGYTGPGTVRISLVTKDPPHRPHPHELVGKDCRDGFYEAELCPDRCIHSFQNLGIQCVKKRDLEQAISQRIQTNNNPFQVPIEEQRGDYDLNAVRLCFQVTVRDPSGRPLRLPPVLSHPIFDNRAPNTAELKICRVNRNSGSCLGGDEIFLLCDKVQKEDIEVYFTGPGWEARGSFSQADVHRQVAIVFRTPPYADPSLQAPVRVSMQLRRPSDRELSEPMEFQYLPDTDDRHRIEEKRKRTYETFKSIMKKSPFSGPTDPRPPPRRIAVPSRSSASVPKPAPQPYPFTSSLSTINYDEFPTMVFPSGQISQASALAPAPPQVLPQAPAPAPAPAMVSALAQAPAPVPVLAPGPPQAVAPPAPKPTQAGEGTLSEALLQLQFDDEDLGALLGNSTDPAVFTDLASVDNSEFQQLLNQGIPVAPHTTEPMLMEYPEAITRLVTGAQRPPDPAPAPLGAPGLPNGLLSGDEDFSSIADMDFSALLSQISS

[23] = test system: MDA-MB-231; assay: as §2, with “Antitumor activity against” for “Toxicity in”, “xenografted in” for “xenografted”, “mouse” for “mouse assessed as anomalous behaviour”, “25” for “10”; assay type: functional, organism-based
Procedure, shortened: (§4)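 MDA-MB-231 cells, 2 × 10^6 per site in Matrigel, injected into both flanks of female NMRI nu/nu mice about 8 weeks old; 6 mice per group. From day 5 after inoculation (day 1), sc dosing in PBS/propylene glycol 80:20. Dosing every weekday for 14 days, then a 6-day pause, then every second day from day 21 to sacrifice on day 28. Tumor diameters measured weekly by calipers; unpaired two-tailed t test against vehicle.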

[24] = target: Receptor tyrosine-protein kinase erbB-4 (Homo sapiens) (UniProt Q15303); details: 0.5 uM
Chain of Receptor tyrosine-protein kinase erbB-4 (Homo sapiens) (Q15303 whole entry): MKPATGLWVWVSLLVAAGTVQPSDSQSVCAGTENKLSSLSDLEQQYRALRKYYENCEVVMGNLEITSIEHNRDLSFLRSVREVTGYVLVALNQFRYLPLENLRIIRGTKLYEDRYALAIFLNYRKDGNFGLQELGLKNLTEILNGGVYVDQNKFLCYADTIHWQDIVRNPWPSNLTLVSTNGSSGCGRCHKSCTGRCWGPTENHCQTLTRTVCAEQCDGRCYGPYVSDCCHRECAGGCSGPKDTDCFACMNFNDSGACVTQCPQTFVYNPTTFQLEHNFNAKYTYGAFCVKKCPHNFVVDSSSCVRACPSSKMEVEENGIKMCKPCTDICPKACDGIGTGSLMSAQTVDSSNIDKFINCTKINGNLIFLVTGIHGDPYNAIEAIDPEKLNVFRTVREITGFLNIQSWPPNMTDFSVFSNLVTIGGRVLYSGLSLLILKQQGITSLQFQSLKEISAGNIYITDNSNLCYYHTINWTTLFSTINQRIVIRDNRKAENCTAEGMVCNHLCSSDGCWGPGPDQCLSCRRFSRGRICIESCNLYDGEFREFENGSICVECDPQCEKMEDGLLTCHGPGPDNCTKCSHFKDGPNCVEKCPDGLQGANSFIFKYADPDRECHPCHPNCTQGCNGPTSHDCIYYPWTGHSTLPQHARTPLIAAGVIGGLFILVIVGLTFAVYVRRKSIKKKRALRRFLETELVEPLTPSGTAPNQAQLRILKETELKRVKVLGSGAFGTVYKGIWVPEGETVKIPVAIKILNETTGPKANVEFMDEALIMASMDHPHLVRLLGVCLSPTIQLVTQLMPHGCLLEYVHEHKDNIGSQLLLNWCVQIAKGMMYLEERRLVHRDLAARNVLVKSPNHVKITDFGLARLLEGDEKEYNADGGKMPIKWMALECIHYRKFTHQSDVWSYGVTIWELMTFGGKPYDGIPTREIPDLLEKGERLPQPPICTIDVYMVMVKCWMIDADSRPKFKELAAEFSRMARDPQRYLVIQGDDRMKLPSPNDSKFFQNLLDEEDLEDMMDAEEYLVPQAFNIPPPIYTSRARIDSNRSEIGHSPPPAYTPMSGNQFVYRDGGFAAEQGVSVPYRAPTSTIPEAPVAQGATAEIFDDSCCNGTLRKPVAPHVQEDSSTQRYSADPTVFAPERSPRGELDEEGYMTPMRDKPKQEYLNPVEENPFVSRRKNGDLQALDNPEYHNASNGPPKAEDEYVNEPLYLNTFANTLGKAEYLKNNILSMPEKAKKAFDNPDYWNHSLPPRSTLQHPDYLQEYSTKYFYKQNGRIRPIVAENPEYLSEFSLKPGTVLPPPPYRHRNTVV

[25] = target: Transcription factor p65 (Homo sapiens) (UniProt Q04206); assay: Inhibition of NF-kappaB-p65 binding to NF-kappaB response element oligonucleotide in nuclear extracts of 12 hrs compound pre-treated human MDA-MB-231 cells at 2.5 to 15 uM by ELISA
Procedure, shortened: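 MDA-MB-231 cells treated with compound or DMSO for 12 h; in some runs TNFα (20 ng/mL final) added for a further 20 min at 37 °C. Nuclear extracts prepared on ice and protein measured by Bradford. 5 μg of extract incubated on plate-immobilized NF-κB response element oligonucleotide. Bound complexes detected with anti-p65 primary and HRP secondary antibody, read at 450 nm. Specificity checked by competition with free oligonucleotide; triplicates.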

[26] = target: Transcription factor p65 (Homo sapiens) (UniProt Q04206); assay: Inhibition of IL-1beta-stimulated nuclear translocation of GFP-tagged NF-kappaB-p65 (unknown origin) expressed in CHO cells at 15 uM preincubated with IL-1beta for 30 mins followed by compound addition by fluorescence assay; assay type: cell-based
[27] = target: Receptor tyrosine-protein kinase erbB-4 (Homo sapiens) (UniProt Q15303); assay: Inhibition of N-terminal GST-tagged human recombinant ERBB4 expressed in baculovirus expression system
[28] = test system: MDA-MB-231; assay: as §2, with “Antitumor activity against” for “Toxicity in”, “xenografted in” for “xenografted”, “mouse” for “mouse assessed as anomalous behaviour”; assay type: functional, organism-based; procedure, shortened: as §4
[29] = test system: MDA-MB-231; assay: Antitumor activity against human MDA-MB-231 cells xenografted in NMRI nu/nu mouse at 10 mg/kg, sc administered 5 days post tumor cell inoculation treated for 14 days followed by treatment pause for 6 days measured after 21 days; assay type: functional, organism-based; procedure, shortened: as §4
[30] = target: Serine/threonine-protein kinase pim-1 (Homo sapiens, UniProt P11309); assay: Inhibition of human recombinant full length His-tagged PIM-1 expressed in baculovirus expression system
Chain of Serine/threonine-protein kinase pim-1 (P11309 whole entry, looked up): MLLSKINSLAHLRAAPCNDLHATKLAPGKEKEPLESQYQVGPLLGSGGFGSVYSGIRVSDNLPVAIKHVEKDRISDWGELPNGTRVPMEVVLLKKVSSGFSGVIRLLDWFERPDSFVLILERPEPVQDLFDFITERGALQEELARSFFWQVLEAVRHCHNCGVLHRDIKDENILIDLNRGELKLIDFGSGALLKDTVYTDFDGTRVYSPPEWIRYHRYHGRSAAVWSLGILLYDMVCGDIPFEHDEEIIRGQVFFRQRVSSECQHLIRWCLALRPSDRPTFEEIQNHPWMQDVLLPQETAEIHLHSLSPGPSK

Structure (SMILES)	clearance [2]	inhibition [3]	inhibition [4]	Cmax [5]	pIC50 [6]	Activity [7]	Activity [8]	Activity [9]	CL/F [10]	Tmax [11]	AUC(0-inf) [12]	concentration at 24 h [13]	Activity [14]	solubility [15]	Activity [16]	GI50 [17]	pIC50 [18]	half-life [19]	half-life at 0.5 µM [20]	AUC(0-t) at 24 h [21]	also measured
O=C1NC(=O)/C(=C/c2cccc(C(F)(F)F)c2)S1																					inhibition [1]: inactive
FC(F)(F)c1csc(NC(=S)Nc2ccc3ncnc(Nc4cccc(Cl)c4)c3c2)n1	51 mL/min/kg	92%	56.4%	101 ng/mL	6.86	Non-Toxic	Non-Toxic	Non-Toxic	157 mL/min/kg	1 h	1060 ng·h/mL	3.5 ng/mL	Non-Toxic	Soluble	Non-Toxic	900 nM	6.22	4.3 h	0.367 h	1040 ng·h/mL	
COc1cc2ncnc(Nc3ccc(F)c(Cl)c3)c2cc1OCCCN1CCOCC1 [GEFITINIB]														Soluble							inhibition [22]: inactive; TGI [23]: Active; inhibition [24]: 46 to 76%; inhibition [25]: inactive; inhibition [26]: inactive
Fc1cc(F)cc(NC(=S)Nc2ccc3ncnc(Nc4cccc(Cl)c4)c3c2)c1	19 mL/min/kg	73.5%	87.6%	327 ng/mL	7.22	Non-Toxic	Non-Toxic	Non-Toxic	26.3 mL/min/kg	8 h	6330 ng·h/mL	79 ng/mL	Non-Toxic	Soluble	Non-Toxic	1100 nM	6.52	7.8 h	2.32 h	5440 ng·h/mL	inhibition [27]: inactive; TGI [28]: Active; TGI [29]: Active; inhibition [30]: inactive
